Converted amounts (≈) assume the structure as drawn. “And” between values parts separate entries of the source, which are not always exact repeats. Identical values can stand only once.
Tests used:
[1] = Inhibition of Influenza A virus 6His-tagged PA (239 to 716 residues)/GST-tagged PB1 (1 to 25 residues) expressed in Escherichia coli BL21 pLysS protein-protein interaction using 3,3',5,5'tetramethylbenzedine as substrate by ELISA
Influenza A virus = assay: Antiviral activity against Influenza A virus A/PR/8/34 (H1N1) infected in MDCK cells assessed as reduction in plaque formation treated 1 hr post viral infection and measured after 48 hrs post-infection by toluidine blue staining based plaque reduction assay; format: functional, organism-based; settings: A/Puerto Rico/8/1934(H1N1)
MDCK = assay: (§1) Cytotoxicity against dog MDCK cells assessed as reduction in cell viability incubated for 48 hrs by MTT assay; format: cell-based, Canis lupus familiaris; settings: mdck, 48 h
Summary of the method: (§2)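 MDCK cells seeded at 2 × 10^4/well and grown 24 h, then given serial compound dilutions in DMEM with 10% FBS (DMSO control) for 48 h at 37 °C. MTT (5 mg/mL stock) added for 4 h, cells solubilised overnight, OD read at 620 nm. […] Mean ± SD of ≥3 independent experiments in duplicate.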

[2] = Equilibrium solubility of the compound in phosphate buffer at pH 7.4 incubated for 2 hrs; format: physicochemical; settings: for solubility thermodynamic at 2 h: phosphate buffer, pH 7.4; for solubility: buffer, pH 7.4, 2 h, 2 h
[3] = Cytotoxicity in dog MDCK cells assessed as reduction in cell viability incubated for 24 to 120 hrs by MTT assay; format: cell-based, Canis lupus familiaris; settings: time 24-120 hrs
[4] = target: RNA-directed RNA polymerase (Influenza A virus (strain A/Puerto Rico/8/1934 H1N1), UniProt P03428+P03431+P03433); assay: Inhibition of RdRP activity in Influenza A virus A/PR/8/34 (H1N1) infected in HEK293T cells co-transfected with NP/PA/PB1/PB2/pPolI-Flu-ffLuc/pRL-SV40 incubated for 24 hrs by minireplicon based dual luciferase assay; format: cell-based, Influenza A virus (A/Puerto Rico/8/1934(H1N1))
Summary of the method: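 HEK293T cells (2 × 10^5/well) plated overnight, then calcium-phosphate transfected with PB1, PB2, PA and NP plasmids (100 ng each), pPolI-Flu-ffLuc reporter (50 ng; WSN segment 8 noncoding ends) and pRL-SV40 (50 ng), with compound or DMSO present. Medium replaced at 5 h with compound-containing DMEM. Dual luciferase read at 24 h. Firefly normalised to Renilla, DMSO set as 100% polymerase activity.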

[5] = Metabolic stability in human liver microsomes assessed as compound remaining at 10 uM preincubated for 5 mins followed by NADPH addition and measured after 60 mins by LC-MS/MS analysis; format: ADME, Microsome; settings: time 65 min, read-out: Stabilty
Summary of the method: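 Compound at 10 µM preincubated 5 min at 37 °C with human liver microsomes (1 mg/mL) in 0.1 M phosphate, pH 7.4. Reaction started with 2 mM NADPH. Samples taken at 0, 10, 20, 40 and 60 min, quenched in cold acetonitrile containing labetalol internal standard, and centrifuged. Analysed by LC-MS/MS (Q-TOF) for percent unchanged compound and metabolites. Half-life and intrinsic clearance estimated.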

[6] = Protein binding in human plasma assessed as unbound fraction at 5 uM incubated for 4 hrs by UPLC/MS-MS based rapid equilibrium dialysis method; format: ADME, cell-free
Summary of the method: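 Compound at 5 µM in human plasma, dialysed against buffer by rapid equilibrium dialysis for 4 h at 37 °C. Chamber aliquots matrix-matched, precipitated with acetonitrile, and quantified by UPLC-MS/MS peak areas.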

[7] = as §1; format: cell-based, Canis lupus familiaris; settings: MDCK cells; summary of the method: as §2

SMILES | IC50 [1] [µM] | EC50 (Influenza A virus) [µM] | CC50 (MDCK) [µM] | other results
Cc1cc(-c2ccccc2)nc2nc(C(=O)Nc3sc4c(c3C(=O)O)CCCCC4)nn12 | 18 | 70 | > 250 | –
COc1cc2nc(N3CCN(C(=O)c4ccco4)CC3)nc(N)c2cc1OC [PRAZOSIN] | – | – | – | solubility thermodynamic at 2 h [2]: 62.8 µM (≈ 24.1 µg/mL)
Cc1cc(-c2ccccc2)n2nc(C(=O)Nc3c(C(N)=O)sc4ncccc34)nc2n1 | 3.3 | > 100 | > 250 | –
Cc1cc(-c2ccccc2)n2nc(C(=O)Nc3sc4c(c3C(=O)Nc3ccccn3)CCCCC4)nc2n1 | 23 | 48 | > 250 | –
COc1ccc(C(=O)Nc2nc3n(n2)C(c2ccccc2)C=C(C)N3)cc1 (stereo not given) | – | > 100 | – | CC50 [3]: > 250 µM
Cc1cc(-c2ccccc2)nc2nc(C(=O)Nc3ccccc3C(N)=O)nn12 | 7 | 31 | > 250 | solubility [2]: 82.2 uM and 30.6 ug ml-1; EC50 [4]: 5.8 µM; remaining at 1 h, 10 µM [5]: 76%; Fu [6]: 22.45%
Cc1cc(-c2ccccc2)nc2nc(C(=O)Nc3ccsc3C(N)=O)nn12 | 50 | > 100 | 240 | –
Cc1cc(-c2ccccc2)n2nc(C(=O)Nc3ccsc3C(N)=O)nc2n1 | 31 | 43 | – | CC50 at 48 h [7]: 250 µM
Cc1cc(-c2ccccc2)n2nc(C(=O)Nc3sc4c(c3C(N)=O)CCCC4)nc2n1 | 15 | 32 | > 250 | –
Cc1cc(-c2ccccc2)n2nc(C(=O)Nc3nc4ccccc4s3)nc2n1 | 21 | > 50 | > 250 | –
Cc1cc(-c2ccccc2)n2nc(C(=O)Nc3c(C(N)=O)sc4c3CCCCC4)nc2n1 | > 200 | > 50 | 90 | –
Cc1cc(-c2ccccc2)n2nc(C(=O)Nc3c(C(N)=O)sc4ccccc34)nc2n1 | > 200 | 22 | > 250 | –
Cc1cc(-c2ccccc2)n2nc(C(=O)Nc3sc4c(c3C(N)=O)CCC4)nc2n1 | 6.2 | 22 | > 250 | –
CC(=O)[C@H]1CC[C@H]2[C@@H]3CCC4=CC(=O)CC[C@]4(C)[C@H]3CC[C@]12C [PROGESTERONE] | – | – | – | solubility thermodynamic at 2 h [2]: 6.5 µM (≈ 2.04 µg/mL)
Cc1cc(-c2ccccc2)n2nc(C(=O)Nc3sc4ccccc4c3C(N)=O)nc2n1 | > 200 | 49 | > 250 | –
Cc1cc(-c2ccccc2)n2nc(C(=O)Nc3ccccc3C(N)=O)nc2n1 | 11 | > 100 | > 250 | solubility [2]: 17.6 uM and 6.55 ug ml-1
Cc1cc(-c2ccccc2)nc2nc(C(=O)Nc3nc4ccccc4s3)nn12 | > 200 | – | 233 | –
Cc1cc(-c2ccccc2)nc2nc(C(=O)Nc3c(C(N)=O)sc4ncccc34)nn12 | > 200 | 43 | 51 | –
Cc1cc(-c2ccccc2)n2nc(C(=O)Nc3sc4c(c3C(=O)O)CCCCC4)nc2n1 | 19 | 50 | > 250 | –
CCC1CCc2c(sc(NC(=O)c3nc4nc(C)cc(-c5ccccc5)n4n3)c2C(N)=O)C1 (stereo not given) | > 200 | 15 | > 250 | –
Cc1cc(-c2ccccc2)n2nc(C(=O)Nc3sc(C)c(C)c3C(N)=O)nc2n1 | > 200 | > 50 | > 250 | –
NC(=O)c1ncn([C@@H]2O[C@H](CO)[C@@H](O)[C@H]2O)n1 [RIBAVIRIN] | – | 10 | – | CC50 at 48 h [7]: > 250 µM; EC50 [4]: 24 µM
